Entries after “also recorded” stand apart in the source; their conditions may differ.
How the values were obtained:
[1] = Optical property measurements in 100% FBS at 37°C; type: physicochemical; conditions: for Stokes Shift / λem / λexc / ε (extinction coefficient) / Φ (fluorescence quantum yield): 100% FBS; for ε (extinction coefficient): 50 mM HEPES pH 7.4, 37°C; for Φ (fluorescence quantum yield): ICG in DMSO as standard
Procedure, shortened: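 Spectra were taken at 37°C in 100% FBS buffered with 50 mM HEPES, pH 7.4, on fiberoptic absorbance (200–1100 nm) and fluorescence (350–1000 nm) spectrometers. Excitation was a 770 nm laser diode set to 8 mW. […] Dyes available only as NHS ester were first hydrolysed to acid in 50 mM borate, pH 9.0, for 3 h.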

Stability in warm serum = type: in vitro ADME, bovine; conditions: 100% FBS, up to 4 h
serum proteins = type: in vitro ADME, bovine; conditions: 4 h incubation in 100% FBS
[2] = In vivo biodistribution and clearance in CD-1 mice; conditions: for CBR Bl (bladder) relative to abdominal wall / CBR He/Lu (heart/lungs) relative to abdominal wall / CBR In (intestine) relative to abdominal wall / CBR Li (liver) relative to abdominal wall / CBR Re (rectum) relative to abdominal wall / CBR Sk/Mu (skin/muscle) relative to abdominal wall / CBR Sp (spleen) relative to abdominal wall / Carcass (retention) / Eliminated (from the body into urine): Mouse; for CBR Bl (bladder) relative to abdominal wall / CBR He/Lu (heart/lungs) relative to abdominal wall / CBR In (intestine) relative to abdominal wall / CBR Li (liver) relative to abdominal wall / CBR Re (rectum) relative to abdominal wall / CBR Sk/Mu (skin/muscle) relative to abdominal wall / CBR Sp (spleen) relative to abdominal wall / Carcass (retention) / Eliminated (from the body into urine) / Uptake in intestine / Uptake in kidneys / Uptake in liver: 4 h postinjection; for half-life: blood; for half-life / tissue uptake at 4 h: 40 pmol/g; for Route of elimination (renal clearance), in words: mice, 4 h; for β-phase blood half-life (t1/2β): CD-1 mice, 40 pmol/g i.v.
Procedure, shortened: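 CD-1 male mice (25 to 30 g) received 40 pmol/g fluorophore in saline i.v. and were imaged with the FLARE system on surgically exposed organs. Excitation was 14 mW/cm2 of 745–779 nm-filtered light, with emission through an 800–848 nm bandpass and exposure and normalization held constant. ROI fluorescence and background gave CBR = (FL–BG)/BG, scored against abdominal wall. N = 5, mean ± S.D.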

[3] = In vivo biodistribution and clearance in SD rats; parameters: species or system Sprague-Dawley (SD) rats; conditions: Rat, 4 h postinjection
Procedure, shortened: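 Sprague-Dawley male rats (250 to 300 g) received 40 pmol/g fluorophore in saline i.v. and were imaged with the FLARE system on surgically exposed organs. Excitation was 14 mW/cm2 of 745–779 nm light, with emission through an 800–848 nm bandpass and exposure held constant. CBR = (FL–BG)/BG was scored relative to abdominal wall. N = 5.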

[4] = in dimethyl sulfoxide; cited from earlier work

Row | Stokes Shift [1] | λem [1] | λexc [1] | ε (extinction coefficient) [1] | Φ (fluorescence quantum yield) [1] | Decomposition (Stability in warm serum) | CBR Bl (bladder) relative to abdominal wall [2] | CBR He/Lu (heart/lungs) relative to abdominal wall [2] | CBR In (intestine) relative to abdominal wall [2] | CBR Li (liver) relative to abdominal wall [2] | CBR Re (rectum) relative to abdominal wall [2] | CBR Sk/Mu (skin/muscle) relative to abdominal wall [2] | CBR Sp (spleen) relative to abdominal wall [2] | Carcass (retention) [2] | Eliminated (from the body into urine) [2] | CBR Bl (bladder) relative to abdominal wall [3] | CBR He/Lu (heart/lungs) relative to abdominal wall [3] | CBR In (intestine) relative to abdominal wall [3] | CBR Li (liver) relative to abdominal wall [3] | CBR Re (rectum) relative to abdominal wall [3] | Molecule | also measured
1 | 15 nm | 822 nm | 807 nm | 121,000 M^-1cm^-1 | 9.3% | 5.9% | – (–, 0 to 1) | – (–, 0 to 1) | +++ (+++, > 5) | ++ (++, 2 to 5) | + (+, 1 to 2) | – (–, 0 to 1) | – (–, 0 to 1) | 97.1 ± 9.4 %ID | 2.2 ± 0.9 %ID | – (–, 0 to 1) | – (–, 0 to 1) | +++ (+++, > 5) | ++ (++, 2 to 5) | + (+, 1 to 2) | CC1(C)C(/C=C/C=C/C=C/C=C2\N(CCCCS(=O)(=O)O)c3ccc4ccccc4c3C2(C)C)=[N+](CCCCS(=O)(=O)[O-])c2ccc3ccccc3c21 [ICG, indocyanine green] | Serum protein binding (HD shift by GFC) (serum proteins): significant HD shift; half-life ([2]; male, CD-1, mouse, iv): 3.6 min; tissue uptake at 4 h ([2]; male, CD-1, mouse, intestine, intravenous): 62 ± 6.6 %ID/g; tissue uptake at 4 h ([2]; male, CD-1, mouse, kidneys, intravenous): 5.9 ± 1 %ID/g; tissue uptake at 4 h ([2]; male, CD-1, mouse, liver, intravenous): 27.1 ± 0.5 %ID/g; Route of elimination (renal clearance), in words [2]: undetectable in urine; half-life ([2]; mouse, intravenous): 2 to 5 min; CBR Sk/Mu (skin/muscle) relative to abdominal wall [3]: – (–, 0 to 1); CBR Sp (spleen) relative to abdominal wall [3]: – (–, 0 to 1); Φ (fluorescence quantum yield) of calibration standard [4]: 13%
2 | 14 nm | 800 nm | 786 nm | 237,000 M^-1cm^-1 | 14.2% | 4.0% | +++ (+++, > 5) | – (–, 0 to 1) | +++ (+++, > 5) | – (–, 0 to 1) | ++ (++, 2 to 5) | + (+, 1 to 2) | – (–, 0 to 1) | 52.4 ± 9.6 %ID | 44.0 ± 4.6 %ID | +++ (+++, > 5) | – (–, 0 to 1) | +++ (+++, > 5) | + (+, 1 to 2) | + (+, 1 to 2) | CC1(C)C(=CC=C2CCCC(C=CC3=[N+](CCCCCC(=O)[O-])c4ccc(S(=O)(=O)[O-])cc4C3(C)C)=C2Oc2ccc(S(=O)(=O)[O-])cc2)N(CCCCS(=O)(=O)[O-])c2ccc(S(=O)(=O)[O-])cc21.[Na+].[Na+].[Na+].[Na+] [CW800, IRDye™800-CW carboxylic acid] | Uptake in intestine [2]: 28.5 ± 7.0 %ID/g; Uptake in kidneys [2]: 7.3 ± 1.3 %ID/g; Uptake in liver [2]: 11.4 ± 0.8 %ID/g; β-phase blood half-life (t1/2β) [2]: 18.5 min; CBR Sk/Mu (skin/muscle) relative to abdominal wall [3]: + (+, 1 to 2); CBR Sp (spleen) relative to abdominal wall [3]: – (–, 0 to 1)
3 | 16 nm | 788 nm | 772 nm | 249,000 M^-1cm^-1 | 15.1% | 5.5% | +++ (+++, > 5) | – (–, 0 to 1) | – (–, 0 to 1) | – (–, 0 to 1) | – (–, 0 to 1) | – (–, 0 to 1) | – (–, 0 to 1) | 12.4 ± 3.4 %ID | 86.0 ± 15.4 %ID | +++ (+++, > 5) | – (–, 0 to 1) | – (–, 0 to 1) | – (–, 0 to 1) | – (–, 0 to 1) | CC1(C)C(/C=C/C2=C(Oc3ccc(CCC(=O)O)cc3)C(=C/C=C3/N(CCC[N+](C)(C)C)c4ccc(S(=O)(=O)O)cc4C3(C)C)/CCC2)=[N+](CCC[N+](C)(C)C)c2ccc(S(=O)(=O)O)cc21 [ZW800-1] | Product of extinction coefficient and quantum yield in serum, relative to ICG ([1]; in serum): over 3 fold; Serum protein binding (HD shift by GFC) (serum proteins): does not exhibit protein binding; also recorded: no serum protein binding; also recorded: did not adsorb to serum proteins; Found in urine ([2]; 1 h post-injection): 51.3 ± 9.7 %ID; Uptake in intestine [2]: 0.7 ± 0.4 %ID/g; Uptake in kidneys [2]: 9.8 ± 2.2 %ID/g; Uptake in liver [2]: 0.9 ± 0.1 %ID/g; β-phase blood half-life (t1/2β) [2]: 15.1 min; Route of elimination (renal clearance), in words [2]: exclusively cleared by the kidneys; also recorded: mostly renally cleared; CBR Sk/Mu (skin/muscle) relative to abdominal wall [3]: – (–, 0 to 1); CBR Sp (spleen) relative to abdominal wall [3]: – (–, 0 to 1); Carcass (retention) ([3]; not measured directly): 14.8 ± 6.5 %ID; Eliminated ([3]; not measured directly): 83.4 ± 15.9 %ID
4 | 16 nm | 800 nm | 784 nm | 240,000 M^-1cm^-1 | 16.9% | 4.4% | ++ (++, 2 to 5) | – (–, 0 to 1) | ++ (++, 2 to 5) | – (–, 0 to 1) | +++ (+++, > 5) | – (–, 0 to 1) | – (–, 0 to 1) | 79.0 ± 4.1 %ID | 15.5 ± 1.2 %ID | – (–, 0 to 1) | – (–, 0 to 1) | +++ (+++, > 5) | – (–, 0 to 1) | ++ (++, 2 to 5) | IRDye™800-RS carboxylic acid [RS800] | β-phase blood half-life (t1/2β) [2]: 11.2 min; Renal filtration / renal excretion ([2]; approximate, discussion statement): ≈ 20%; CBR Sk/Mu (skin/muscle) relative to abdominal wall [3]: – (–, 0 to 1); CBR Sp (spleen) relative to abdominal wall [3]: – (–, 0 to 1)

From publication PMC3128676 (Angewandte Chemie (International ed. in English), 2011)
